Laboratory results taken from ChEMBL document CHEMBL1129534, “Antitumor agents. 163. Three-dimensional quantitative structure-activity relationship study of 4'-O-demethylepipodophyllotoxin analogs using the modified CoMFA/q2-GRS approach” (J Med Chem, 1996).
Where “and” joins values, the source holds several entries; their conditions need not be identical. Identical values can stand only once.

Target: DNA topoisomerase II (Homo sapiens) (UniProt P11388+Q02880)
Test: Compound tested for ability to form a cellular covalent topoisomerase II-DNA complex.
Type: functional
Method in brief: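 Read-out is intracellular covalent topoisomerase II–DNA complex formation, scored as the percentage of cellular protein–DNA complex formed (PCPDCF). For CoMFA modelling the values were transformed to ln(PCPDCF + 1).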

SMILES	Protein-DNA complex formation
COc1cc([C@@H]2c3cc4c(cc3[C@@H](NC(=O)c3ccc(N)cc3)[C@H]3COC(=O)[C@H]23)OCO4)cc(OC)c1O	120%
COc1cc([C@@H]2c3cc4c(cc3[C@@H](OC(=O)c3cccc(N)c3)[C@H]3COC(=O)[C@H]23)OCO4)cc(OC)c1O	100%
COc1cc(CN[C@@H]2c3cc4c(cc3[C@@H](c3cc(OC)c(O)c(OC)c3)[C@H]3C(=O)OC[C@@H]32)OCO4)cc(OC)c1	144%
CCOC(=O)c1ccccc1N[C@@H]1c2cc3c(cc2[C@@H](c2cc(OC)c(O)c(OC)c2)[C@H]2C(=O)OC[C@@H]21)OCO3	4%
COc1cc([C@@H]2c3cc4c(cc3[C@@H](NCCN3CCCCC3)[C@H]3COC(=O)[C@H]23)OCO4)cc(OC)c1O	183% and 190%
COc1cc([C@@H]2c3cc4c(cc3[C@@H](NCc3ccccc3F)[C@H]3COC(=O)[C@H]23)OCO4)cc(OC)c1O	126%
COc1cc([C@@H]2c3cc4c(cc3[C@@H](NCCO)[C@H]3COC(=O)[C@H]23)OCO4)cc(OC)c1O	121%
COc1cc([C@@H]2c3cc4c(cc3[C@@H](Nc3cc(F)cc(F)c3)[C@H]3COC(=O)[C@H]23)OCO4)cc(OC)c1O	115%
COc1cc([C@@H]2c3cc4c(cc3[C@@H](Nc3ccc(N)cc3)[C@H]3COC(=O)[C@H]23)OCO4)cc(OC)c1O	330%
COc1cc([C@@H]2c3cc4c(cc3[C@H](N)[C@H]3COC(=O)[C@H]23)OCO4)cc(OC)c1O	8%
COc1cc([C@@H]2c3cc4c(cc3[C@@H](NC(=O)c3ccc(C#N)cc3)[C@H]3COC(=O)[C@H]23)OCO4)cc(OC)c1O	159%
COc1cc([C@@H]2c3cc4c(cc3[C@@H](Nc3cccc(Br)c3)[C@H]3COC(=O)[C@H]23)OCO4)cc(OC)c1O	62%
COCCN[C@@H]1c2cc3c(cc2[C@@H](c2cc(OC)c(O)c(OC)c2)[C@H]2C(=O)OC[C@@H]21)OCO3	111%
COc1cc([C@@H]2c3cc4c(cc3[C@@H](OC(=O)c3ccc(N)cc3)[C@H]3COC(=O)[C@H]23)OCO4)cc(OC)c1O	94%
COc1cc([C@@H]2c3cc4c(cc3[C@@H](Nc3ccc(N5CCOCC5)cc3)[C@H]3COC(=O)[C@H]23)OCO4)cc(OC)c1O	140%
COC(=O)c1cc(N[C@@H]2c3cc4c(cc3[C@@H](c3cc(OC)c(O)c(OC)c3)[C@H]3C(=O)OC[C@@H]32)OCO4)ccc1O	83%
COc1cc([C@@H]2c3cc4c(cc3[C@@H](Nc3ccccc3Cl)[C@H]3COC(=O)[C@H]23)OCO4)cc(OC)c1O	32%
COc1cc([C@@H]2c3cc4c(cc3[C@@H](O)[C@H]3COC(=O)[C@H]23)OCO4)cc(OC)c1O	42.2%
COc1cc([C@@H]2c3cc4c(cc3[C@@H](O[C@@H]3O[C@@H]5CO[C@@H](C)O[C@H]5[C@H](O)[C@H]3O)[C@H]3COC(=O)[C@H]23)OCO4)cc(OC)c1O	100%
COc1cc([C@@H]2c3cc4c(cc3[C@@H](Oc3ccc(F)cc3)[C@H]3COC(=O)[C@H]23)OCO4)cc(OC)c1O	57%
COc1cccc(N[C@@H]2c3cc4c(cc3[C@@H](c3cc(OC)c(O)c(OC)c3)[C@H]3C(=O)OC[C@@H]32)OCO4)c1	104%
COc1cc([C@@H]2c3cc4c(cc3[C@@H](Nc3cccc(F)c3)[C@H]3COC(=O)[C@H]23)OCO4)cc(OC)c1O	158%

SMILES	Protein-DNA complex formation
COc1cc([C@@H]2c3cc4c(cc3[C@@H](Nc3ccc(Oc5ccccc5)cc3)[C@H]3COC(=O)[C@H]23)OCO4)cc(OC)c1O	97%
COc1cc([C@@H]2c3cc4c(cc3[C@@H](Nc3ccc5c(c3)OCO5)[C@H]3COC(=O)[C@H]23)OCO4)cc(OC)c1O	164%
COc1cc([C@@H]2c3cc4c(cc3[C@@H](NCc3ccc(F)cc3)[C@H]3COC(=O)[C@H]23)OCO4)cc(OC)c1O	169%
COc1cc([C@@H]2c3cc4c(cc3[C@@H](NCc3cccc(F)c3)[C@H]3COC(=O)[C@H]23)OCO4)cc(OC)c1O	216%
COc1cc([C@@H]2c3cc4c(cc3[C@@H](NC(=O)c3ccc(OC(C)=O)cc3)[C@H]3COC(=O)[C@H]23)OCO4)cc(OC)c1O	137%
COc1cc([C@@H]2c3cc4c(cc3[C@@H](Nc3ccccc3F)[C@H]3COC(=O)[C@H]23)OCO4)cc(OC)c1O	121%
COc1cc([C@@H]2c3cc4c(cc3[C@@H](Nc3ccccn3)[C@H]3COC(=O)[C@H]23)OCO4)cc(OC)c1O	97%
COc1cc([C@@H]2c3cc4c(cc3[C@@H](NCCCO)[C@H]3COC(=O)[C@H]23)OCO4)cc(OC)c1O	89.2%
COc1cc([C@@H]2c3cc4c(cc3[C@@H](Nc3ccc(C(=O)O)cc3)[C@H]3COC(=O)[C@H]23)OCO4)cc(OC)c1O	6.9% and 1.9%
COc1cc([C@@H]2c3cc4c(cc3[C@@H](Nc3ccc(Cl)cc3)[C@H]3COC(=O)[C@H]23)OCO4)cc(OC)c1O	99%
COc1ccc(N[C@@H]2c3cc4c(cc3[C@@H](c3cc(OC)c(O)c(OC)c3)[C@H]3C(=O)OC[C@@H]32)OCO4)cc1OC	180%
COC(=O)c1cc(N[C@@H]2c3cc4c(cc3[C@@H](c3cc(OC)c(O)c(OC)c3)[C@H]3C(=O)OC[C@@H]32)OCO4)cc(C(=O)OC)c1	50%
COC(=O)c1ccc(N[C@@H]2c3cc4c(cc3[C@@H](c3cc(OC)c(O)c(OC)c3)[C@H]3C(=O)OC[C@@H]32)OCO4)cc1O	129%
COc1cc([C@@H]2c3cc4c(cc3[C@@H](NCCCN(C)C)[C@H]3COC(=O)[C@H]23)OCO4)cc(OC)c1O	186% and 179%
COc1cc([C@@H]2c3cc4c(cc3[C@@H](Nc3cc(C(F)(F)F)cc(C(F)(F)F)c3)[C@H]3COC(=O)[C@H]23)OCO4)cc(OC)c1O	21%
COc1cc([C@@H]2c3cc4c(cc3[C@@H](Nc3cc(OC)c(OC)c(OC)c3)[C@H]3COC(=O)[C@H]23)OCO4)cc(OC)c1O	47%
CCOC(=O)c1ccc(N[C@@H]2c3cc4c(cc3[C@@H](c3cc(OC)c(O)c(OC)c3)[C@H]3C(=O)OC[C@@H]32)OCO4)cc1	207%
COc1cc([C@@H]2c3cc4c(cc3[C@@H](NCc3cccc(C#N)c3)[C@H]3COC(=O)[C@H]23)OCO4)cc(OC)c1O	225%
COc1cc([C@@H]2c3cc4c(cc3[C@@H](NCc3ccc([N+](=O)[O-])cc3)[C@H]3COC(=O)[C@H]23)OCO4)cc(OC)c1O	216%
COc1cc([C@@H]2c3cc4c(cc3[C@@H](NCc3ccccc3)[C@H]3COC(=O)[C@H]23)OCO4)cc(OC)c1O	181%
COc1cc([C@@H]2c3cc4c(cc3[C@@H](NC(=O)c3ccc([N+](=O)[O-])cc3)[C@H]3COC(=O)[C@H]23)OCO4)cc(OC)c1O	160%
COc1cc([C@@H]2c3cc4c(cc3[C@@H](Sc3ccc(O)cc3)[C@H]3COC(=O)[C@H]23)OCO4)cc(OC)c1O	10%

Next, values leading:

Protein-DNA complex formation	SMILES
140%	COc1cc([C@@H]2c3cc4c(cc3[C@@H](Nc3cccc(N)c3)[C@H]3COC(=O)[C@H]23)OCO4)cc(OC)c1O
128%	COc1cc([C@@H]2c3cc4c(cc3[C@@H](NC(=O)c3ccccc3F)[C@H]3COC(=O)[C@H]23)OCO4)cc(OC)c1O
149%	COc1cc([C@@H]2c3cc4c(cc3[C@@H](NC(=O)c3cccc(N)c3)[C@H]3COC(=O)[C@H]23)OCO4)cc(OC)c1O
284%	COc1cc([C@@H]2c3cc4c(cc3[C@@H](NCc3ccc(C#N)cc3)[C@H]3COC(=O)[C@H]23)OCO4)cc(OC)c1O
230%	COc1cc([C@@H]2c3cc4c(cc3[C@@H](Nc3cccc([N+](=O)[O-])c3)[C@H]3COC(=O)[C@H]23)OCO4)cc(OC)c1O
249%	COC(=O)c1cccc(N[C@@H]2c3cc4c(cc3[C@@H](c3cc(OC)c(O)c(OC)c3)[C@H]3C(=O)OC[C@@H]32)OCO4)c1
290%	COc1cc([C@@H]2c3cc4c(cc3[C@@H](Nc3cccc(O)c3)[C@H]3COC(=O)[C@H]23)OCO4)cc(OC)c1O
116%	COc1cc([C@@H]2c3cc4c(cc3[C@@H](NC(=O)c3cccc(F)c3)[C@H]3COC(=O)[C@H]23)OCO4)cc(OC)c1O
150%	COc1cc([C@@H]2c3cc4c(cc3[C@@H](Nc3cccc(C(C)=O)c3)[C@H]3COC(=O)[C@H]23)OCO4)cc(OC)c1O
144%	COc1cc([C@@H]2c3cc4c(cc3[C@@H](NCc3ccccc3[N+](=O)[O-])[C@H]3COC(=O)[C@H]23)OCO4)cc(OC)c1O
148%	COc1cc([C@@H]2c3cc4c(cc3[C@@H](Nc3cccnc3)[C@H]3COC(=O)[C@H]23)OCO4)cc(OC)c1O
235%	COc1cc([C@@H]2c3cc4c(cc3[C@@H](Nc3cccc(CO)c3)[C@H]3COC(=O)[C@H]23)OCO4)cc(OC)c1O
151%	COc1cc([C@@H]2c3cc4c(cc3[C@@H](Nc3ccccc3O)[C@H]3COC(=O)[C@H]23)OCO4)cc(OC)c1O
177%	COc1cc([C@@H]2c3cc4c(cc3[C@@H](NC(=O)c3ccccc3)[C@H]3COC(=O)[C@H]23)OCO4)cc(OC)c1O
159%	COc1cc([C@@H]2c3cc4c(cc3[C@@H](NCc3cccc(Cl)c3)[C@H]3COC(=O)[C@H]23)OCO4)cc(OC)c1O
137%	COc1cc([C@@H]2c3cc4c(cc3[C@@H](Nc3cccc(C#N)c3)[C@H]3COC(=O)[C@H]23)OCO4)cc(OC)c1O
130%	COc1cc([C@@H]2c3cc4c(cc3[C@@H](NCc3cccc([N+](=O)[O-])c3)[C@H]3COC(=O)[C@H]23)OCO4)cc(OC)c1O
167%	COc1cc([C@@H]2c3cc4c(cc3[C@@H](NC[C@H](C)O)[C@H]3COC(=O)[C@H]23)OCO4)cc(OC)c1O
64%	COc1cc([C@@H]2c3cc4c(cc3[C@@H](Nc3ccc(I)cc3)[C@H]3COC(=O)[C@H]23)OCO4)cc(OC)c1O
